Screens deposited in PubChem BioAssay by The Scripps Research Institute Molecular Screening Center.
An excerpt weighted towards active compounds, which were near 2.3% of everything screened.
SIAE inh: human SIAE inhibition, primary screen. SIAE FP-Rh probe binding, fluorescence polarization. 370,000 compounds, 0.69% hits. Q9HAT2. inhibition, % at 9.66 µM;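 active means inhibition above a cutoff: mean of compounds within the control limits plus 3 SD of those, cut at about 17% in these data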;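 further: 0% = plate median of compound wells and 100% = probe without SIAE protein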
TCR CD3 inh: inhibitors of human TCR-CD3 interaction; TAMRA-labeled TCR probe fluorescence, biochemical; inhibition, % at 9.4 µM; 360,000 compounds, 0.37% hits;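 further: recombinant mutant TCR 2C K166C tagged with TAMRA read by polarization; 0% = receptor in buffer alone and 100% = receptor with positive control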
pPAFAH inh: pPAFAH (human) enzyme inhibition; Q13093; recombinant pPAFAH, FP-rhodamine probe fluorescence polarization; inhibition, % at 3.39 µM; 330,000 compounds, 1.5% hits; AID 463082;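 active means inhibition above the mean inhibition across the screen plus 3 SD, cut at about 25% in these data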;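 further: inhibitors block binding of the rhodamine activity-based probe so polarization drops; 0% = enzyme with DMSO and 100% = wells lacking pPAFAH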
HTRA1 inhibitor: blocks human HTRA1 serine peptidase. Q92743. recombinant HTRA1, FP-rhodamine activity-based probe, fluorescence polarization. inhibition, % at 5.96 µM. 340,000 compounds, 0.5% hits; in the data active means inhibition above about 36%;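 further: 0% = enzyme with DMSO and 100% = wells lacking enzyme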
mABHD4 FP: inhibits mouse alpha/beta hydrolase domain 4; purified mABHD4, FP-Rh probe fluorescence polarization; inhibition, % at 8.92 µM; 370,000 compounds, 0.54% hits; AID 720543;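 active means inhibition exceeding the mean over every tested compound plus 3 SD, cut at about 30% in these data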;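 further: 0% = plate median of compound wells and 100% = S159A mutant with DMSO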
Target sequence (Q8VD66 whole entry, looked up, the tested form may be a part): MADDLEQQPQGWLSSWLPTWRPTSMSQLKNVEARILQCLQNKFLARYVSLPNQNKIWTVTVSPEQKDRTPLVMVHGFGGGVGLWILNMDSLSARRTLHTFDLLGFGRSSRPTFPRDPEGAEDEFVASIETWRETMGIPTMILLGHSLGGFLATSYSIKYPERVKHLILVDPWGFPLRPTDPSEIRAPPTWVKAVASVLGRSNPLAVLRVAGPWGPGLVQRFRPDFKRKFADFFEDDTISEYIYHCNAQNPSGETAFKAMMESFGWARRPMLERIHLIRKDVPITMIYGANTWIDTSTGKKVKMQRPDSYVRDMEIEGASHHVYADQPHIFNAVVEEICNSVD
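Material: mouse ABHD4 enzyme, wild type; Benchmarks: S159A mutant high control, sample median low control; Buffer or medium: HEPES pH 7.0, NaCl, Pluronic buffer; Signal: fluorescence polarization; Read-out: percent inhibition of probe binding, normalized to plate controls; Timing: pre-incubation 45 min, probe exposure 60 min, at 25 °C; Dosing: 8.92 µM, single dose.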
HTRA1 inh conf: confirmation of human HTRA1 inhibitors. shares compounds with HTRA1 inhibitor. recombinant HTRA1, FP-rhodamine activity-based probe, fluorescence polarization. inhibition, % at 5.96 µM. 1,600 compounds, 66% hits. AID 540248;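 active means mean inhibition over three repeats above a set limit taken from the earlier primary screen, cut at about 37% in these data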;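 further: 0% = HTRA1 with DMSO and 100% = wells lacking HTRA1; inhibitors block probe binding so polarization drops and inhibition rises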
BSA probe FL: interferes with TAMRA-BSA probe, flagging TCR-CD3 hits; shares compounds with TCR CD3 inh; TAMRA-labeled BSA probe fluorescence counterscreen; inhibition, % at 9.4 µM; 1,200 compounds, 10% hits; in the data active means inhibition above about 23%;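 further: 0% = buffer low control and 100% = reference high control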
TCR-CD3 conf: TCR-CD3 interaction inhibition, confirmation | shares compounds with TCR CD3 inh | TAMRA-labeled TCR probe fluorescence binding assay | inhibition, % at 9.4 µM | 1,200 compounds, 48% hits | AID 652036
ABHD4 confirm: ABHD4 (mouse) inhibition, FP confirmation; AID 720658; purified mABHD4, FP-Rh probe fluorescence polarization; inhibition, % at 8.92 µM; 1,800 compounds, 55% hits; shares compounds with mABHD4 FP;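 active means mean inhibition across replicates above the hit cutoff set in the primary screen, cut at about 30% in these data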;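 further: 0% = wild-type ABHD4 with DMSO and 100% = catalytically dead S159A mutant with DMSO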
An asterisk follows results filed as active; nt = not tested or not shown. Unless noted, no stated cut-off is given here; in the data, active means inhibition above about 19%; inactive means the rest.

SMILES	SIAE inh	TCR CD3 inh	pPAFAH inh	HTRA1 inhibitor	mABHD4 FP	HTRA1 inh conf	ABHD4 confirm	others
COC(=O)[C@]12C[C@H](CC(=O)NCCc3ccccc3OC)C(=O)N(Cc3ccc4c(c3)OCO4)C1=C[C@H](C(C)(C)C)O[C@@H]2C	-2	4	nt	nt	-14	nt	nt
CCOC(=O)[C@@]12CCCC=C1N(CCc1ccc(Cl)cc1)C(=O)[C@H]2CC(=O)NCCc1ccccc1OC	4	nt	nt	nt	-8	nt	nt
Cn1c(SCC(=O)N/N=C/C=C\c2ccco2)nc2ccccc21	6	17	10	0	8	nt	nt
O=C(CSc1nnc(COc2ccc(Cl)cc2)n1Cc1ccco1)Nc1ccc(OCc2ccccc2)cc1	3	nt	nt	nt	-7	nt	nt
Cc1ccc2c(c1)c1c3n2CC(=C2C(=O)OC(C)(C)OC2=O)NC3CCC1 (stereo not drawn)	8	17	29*	51*	37*	61*	30*
CCc1nc2ccc(C(=O)NCc3ccccc3OC)cn2c1N(C)Cc1ccc(OC)cc1	10	-1	nt	nt	-4	nt	nt
O=[N+]([O-])c1ccc2c([N+](=O)[O-])ccc3c2c1CC3	16	9	nt	54*	40*	38*	90*
COC(=O)C1CN(C2CC2)CCS(=O)(=O)N1Cc1cn(Cc2ccc(OC)cc2)nn1 (stereo not drawn)	4	nt	nt	nt	7	nt	nt
O=C1c2ccccc2C(=O)c2c1ccc(O)c2O	19*	16	nt	76*	74*	93*	88*
O=C(Nc1cccc([N+](=O)[O-])c1)c1ccccc1	-1	-3	6	-7	3	nt	nt
O=C1c2ccccc2-c2onc3c(N4CCN(CCO)CC4)cc(N4CCN(C(=O)c5ccco5)CC4)c1c23	16	10	29*	67*	35*	72*	43*
C/C(=N\Nc1nc2c(s1)CCCC2)c1ccc(Cl)cc1	11	2	19	54*	32*	14	50*
COc1ccc2[nH]c3c4c(ccc3c2c1)C(=O)C=CC4=O	1	1	nt	80*	56*	53*	51*
Cc1ccc(C)c(N=Cc2cc3c(cc2[N+](=O)[O-])OCO3)c1	27*	-1	18	48*	50*	5	45*
Oc1ccc(/C=N/N2CCCCC2)c(O)c1O	6	7	21	38*	31*	33	15
Nc1cc2c(cc1O)CCCC2	7	7	31*	44*	30*	30	28
COc1ccc(C)cc1N=Nc1ccc(O)c2ncccc12	4	-9	nt	86*	36*	64*	39*
O=C1NN(c2ccc(Cl)cc2)C(=O)/C1=C\c1ccc(-c2cccc(C(=O)O)c2)o1	-3	5	nt	5	23	nt	nt
Cc1ccc(C2=NC(=O)/C(=C/c3cc(O)c(O)c(Br)c3)S2)cc1	-6	33*	nt	67*	22	71*	nt	BSA probe FL=-10;TCR-CD3 conf=47*
O=S(c1ccccc1O)S(=O)c1ccccc1O (stereo not drawn)	4	10	nt	40*	37*	34	34*
CC1=CC(C)(C)Nc2ccc(Cc3ccc4c(c3)C(C)=CC(C)(C)N4)cc21	11	-1	8	51*	31*	37*	33*
Cc1cccc(NC2=C(NCCO)C(=O)c3ccccc3C2=O)c1	13	10	1	27	14	nt	nt
COc1cccc(CN2CCC(C)(Oc3cccc(Cl)c3)C2)c1OC (stereo not drawn)	3	-6	nt	nt	-2	nt	nt
COc1ncc(-c2cc(C(C)=O)c3n(c2=O)CCC3)c(OC)n1	-4	nt	nt	nt	3	nt	nt
Cc1ccc(C(=O)N/N=C/c2ccc([N+](=O)[O-])s2)cc1	-2	-2	6	18	7	nt	nt
SMILES	SIAE inh	TCR CD3 inh	pPAFAH inh	HTRA1 inhibitor	mABHD4 FP	HTRA1 inh conf	ABHD4 confirm	others
O=C(N/N=C/c1c(O)ccc2ccccc12)c1ccc(Br)o1	12	26*	29*	48*	38*	42*	10	BSA probe FL=-13;TCR-CD3 conf=22*
Cc1ccc(C(=O)n2ccc3ccc(-c4ccc5ccn(Cc6ccc(C#N)cc6)c5c4)cc32)cc1	-23	nt	nt	nt	-17	nt	nt
Cc1ccc(CSc2nnc(-c3cc(-c4ccc(F)cc4)n[nH]3)n2N)cc1	0	nt	nt	nt	2	nt	nt
COc1ccc(OC)c(NC(=O)CSc2nncc3ccc(OC)c(OC)c23)c1	11	11	1	44*	43*	2	32*
CCCCCCCCCCCCCCCC[n+]1cccc(C(=O)N(CC)CC)c1	0	0	32*	58*	43*	65*	48*
CCOC(=O)[C@]12CCCC=C1N(Cc1ccccc1)C(=O)[C@H](CC(=O)NCc1cccc(C(F)(F)F)c1)C2	4	7	nt	nt	-6	nt	nt
Nc1ccc(N(c2ccccc2)c2ccc(N)cc2)cc1	11	-1	10	65*	39*	54*	48*
Cc1cc(Cl)ccc1NC(=O)CN1C(=O)NC2(CCCC2)C1=O	-2	-10	-1	0	-4	nt	nt
O=C(Cc1ccc(Cl)cc1)N/N=C/c1ccc(O)c(O)c1	-8	8	nt	63*	33*	68*	15
CCOC(=O)c1ccc(CC(=O)c2ccc(O)c(O)c2O)o1	3	21*	nt	53*	31*	82*	24	BSA probe FL=-15;TCR-CD3 conf=21*
CCOC(=O)N1CCc2cc(OC)c(OC)c3c2c1cc1cc(OC)c(OC)cc13	16	27*	nt	10	63*	nt	69*	BSA probe FL=-3;TCR-CD3 conf=2
Fc1cccc(Cl)c1C1Nc2cccc3cccc(c23)N1	15	14	13	50*	57*	19	48*
O=C(/C=C/c1ccc(O)c(O)c1)NC(=O)c1ccccc1O	1	24*	3	65*	57*	62*	36*	BSA probe FL=-18;TCR-CD3 conf=21*
CCc1ccc(CCNC(=O)OCCCN2CCC3(CCC(c4ccccc4)CC3)C2=O)cc1 (stereo not drawn)	4	nt	nt	nt	-13	nt	nt
CCOC(=O)[C@]12CCCC=C1N(CCCOC)C(=O)[C@@H]2CC(=O)NCc1ccc(OC)c(OC)c1	2	nt	nt	nt	0	nt	nt
Cc1cccc2sc(NNC(=O)c3cc(=O)c4ccccc4o3)nc12	13	-1	27*	38*	30*	64*	44*
O=C1Nc2ccccc2/C1=N\N=C\c1ccc(O)c(O)c1	4	32*	5	49*	48*	78*	44*	BSA probe FL=-15;TCR-CD3 conf=41*
COc1ccc(NC(=O)C2(C)Cc3c(-c4ccc(NC(C)=O)cc4)ccnc3O2)cc1OC (stereo not drawn)	7	-10	nt	nt	-7	nt	nt
O=C(O)c1cccc2cccc(-c3c4ccc(=O)c(O)c-4oc4c(O)c(O)ccc34)c12	36*	66*	nt	50*	48*	50*	nt	BSA probe FL=-21;TCR-CD3 conf=68*
CC(C)N=c1cc2n(-c3ccc(Cl)cc3)c3ccccc3nc-2cc1Nc1ccc(Cl)cc1	17	12	17	70*	61*	51*	78*
